Results reported in ChEMBL document CHEMBL4043076, “Hormonemate Derivatives from Dothiora sp., an Endophytic Fungus” (J Nat Prod, 2017).

Key:
Format in all cases: functional, cell-based
[1] = test system: HepG2; assay: Cytotoxicity against human HepG2 cells assessed as reduction in cell viability incubated for 24 hrs by MTT assay; conditions: HepG2, 24 h
Outline: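 HepG2 (ATCC) grown in Eagle's MEM with 10% FBS, 2 mM L-glutamine, 1 mM sodium pyruvate and 100 μM nonessential amino acids at 37 °C, 5% CO2. Seeded at 20000 cells/well for the 24 h assay. Compounds were run in triplicate at 10 two-fold dilutions from 40 μg/mL, with 0.5% DMSO maximum. Viability was read by MTT reduction and IC50 determined.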

[2] = test system: MIA PaCa-2; assay: Cytotoxicity against human MIAPaCa2 cells assessed as reduction in cell viability incubated for 24 hrs by MTT assay; conditions: MIA PaCa-2, 24 h
Outline: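 MiaPaca_2 (ATCC CRL-1420) cultured in DMEM with 10% FBS, 2.5% horse serum, 1% L-glutamine and 1% penicillin/streptomycin at 37 °C, 5% CO2. Seeding was 20000 cells/well for the 24 h assay. Compounds were tested in triplicate over 10 two-fold dilutions from a 40 μg/mL top concentration, with 0.5% DMSO as negative control. MTT reduction was used for IC50.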

[3] = test system: MCF7; assay: Cytotoxicity against human MCF7 cells assessed as reduction in cell viability incubated for 24 hrs by MTT assay; conditions: MCF7, 24 h
Outline: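 MCF-7 (ATCC HTB-22) kept in MEM with 10% FBS, glutamine, pyruvate and nonessential amino acids plus 0.01 mg/mL bovine insulin at 37 °C, 5% CO2. Plated at 30000 cells/well for the 24 h exposure. Triplicate 10-point, 2-fold serial dilutions from 40 μg/mL were used, with DMSO ≤0.5%. MMS served as positive control. The MTT viability read-out gave the IC50.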

Row | Structure (SMILES) | IC50 [1] | IC50 [2] | IC50 [3]
1 | CC[C@H](C)[C@@H](O)C(=O)O[C@@H](C(=O)O[C@@H](C(=O)O[C@@H](C(=O)O[C@@H](C(=O)O[C@H](CO)[C@@H](O)[C@H](O)[C@H](O)CO)[C@@H](C)CC)[C@@H](C)CC)[C@@H](C)CC)[C@@H](C)CC | 36.2 µM | > 53.2 µM | 18.3 µM
2 | CC[C@H](C)[C@@H](O)C(=O)O[C@@H](C(=O)O[C@@H](C(=O)O[C@@H](C(=O)O[C@@H](C(=O)OC[C@@H](O)[C@@H](O)CO)[C@@H](C)CC)[C@@H](C)CC)[C@@H](C)CC)[C@@H](C)CC | 28.7 µM | > 57.8 µM | 11.1 µM
3 | CC[C@H](C)[C@@H](O)C(=O)O[C@@H](C(=O)O[C@@H](C(=O)O[C@@H](C(=O)O[C@@H](C(=O)OC[C@@H](O)[C@@H](O)[C@H](O)CO)[C@@H](C)CC)[C@@H](C)CC)[C@@H](C)CC)[C@@H](C)CC | 29 µM | > 55.4 µM | 15.6 µM
4 | CC[C@H](C)[C@@H](O)C(=O)O[C@@H](C(=O)O[C@@H](C(=O)O[C@@H](C(=O)O[C@@H](C(=O)O[C@H](CO)[C@@H](O)[C@H](O)CO)[C@@H](C)CC)[C@@H](C)CC)[C@@H](C)CC)[C@@H](C)CC | 26.2 µM | 36.4 µM | 19 µM
5 | CC[C@H](C)[C@@H](O)C(=O)O[C@@H](C(=O)O[C@@H](C(=O)O[C@@H](C(=O)O[C@@H](C(=O)O[C@@H]([C@H](O)[C@H](O)CO)[C@H](O)CO)[C@@H](C)CC)[C@@H](C)CC)[C@@H](C)CC)[C@@H](C)CC | > 53.2 µM | > 53.2 µM | 27.8 µM
6 | COc1cccc2c1C(=O)c1c(O)c3c(c(O)c1C2=O)C[C@@](O)(C(=O)CO)C[C@@H]3O[C@H]1C[C@H](N)[C@H](O)[C@H](C)O1 [DOXORUBICIN] | 0.2 µM | 1.9 µM | 
7 | CC[C@H](C)[C@@H](O)C(=O)O[C@@H](C(=O)O[C@@H](C(=O)O[C@@H](C(=O)OC[C@@H](O)[C@@H](O)[C@H](O)CO)[C@@H](C)CC)[C@@H](C)CC)[C@@H](C)CC | > 65.7 µM | > 65.7 µM | > 65.7 µM
8 | CC[C@H](C)[C@@H](O)C(=O)O[C@@H](C(=O)O[C@@H](C(=O)O[C@@H](C(=O)O[C@@H](C(=O)OC[C@@H](O)[C@@H](O)[C@H](O)[C@H](O)CO)[C@@H](C)CC)[C@@H](C)CC)[C@@H](C)CC)[C@@H](C)CC | > 53.2 µM | > 53.2 µM | 24.3 µM
